FGF22 binding-1 = binders of human FGF22 protein, primary screen, FGF22 synaptogenesis inhibitor project, biophysical, thermal shift, single point; Fibroblast growth factor 22 (Homo sapiens), Q9HCT0; recombinant FGF22 thermal shift, SYPRO orange fluorescence; percent of sucrose octasulfate shift, DMSO zero; activity (Tm shift, normalised), % at 9.99 µM; 1.5% of 340,000 active;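 active means mean Tm shift, scaled 0 neutral to 100 positive control, at about 1.3% or above, every replicate too, limit read from the data; inconclusive means no clear call, values can overlap the other calls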
rRNA inh HTS = reduced GFP signal of wild-type E. coli, primary screen, bacterial rRNA inhibitor project, GFP/RFP fluorescence, OD600, single point. E. coli WT GFP vs humanized-ribosome RFP mutants, 24 h; stronger effect = lower value; DMSO median 0, no signal -100. AID 720706, 2013. 1.6% of 350,000 active. GFP signal change (wild-type ribosome), % (test concentration not listed);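 active means significant combined selectivity score with lowered wild-type GFP, culture density cut under 30%, mutant RFP and density less affected; inactive means any of these conditions unmet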
C2C12 statin = suppressors of statin myotoxicity in C2C12 myotubes, primary screen, cell-based, single point, plate reader; 0.78% of 330,000 active; rescue of ATP level, % at 7.49 µM; AID 602340, 2012; C2C12 myotubes + simvastatin, ATP luminescence, 48 h; scaled: DMSO 0, geranylgeraniol control 100;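 active means mean ATP rescue above about 67%, or every replicate alone reaching that limit, limit read from the data, passing the limit was not always enough; inconclusive means no clear call, values can overlap the other calls; inactive means mean under the limit and some replicate under it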;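 further: myotubes were challenged with 10 µM simvastatin during compound exposure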
FN deposit inh = inhibitors of fibronectin matrix deposition, primary screen, AH1F cells, Alexa488-fibronectin fluorescence, plate reader; AH1F fibroblasts, overnight; 0.086% of 350,000 active; inhibition, % at 12.6 µM;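 active means mean inhibition across replicates of 30% or more, regardless of how many single replicates reach that level; inconclusive means mean under 30% yet at least half of replicates reach 30%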;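 further: positive control wells lacked labelled fibronectin entirely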
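test system = AH1F fibroblasts assembling fluorescent fibronectin matrix | quantity = 10000 AH1F cells per well | buffer or medium = DMEM plus 2% serum, read in PBS | doses = single dose, pinned | incubation = 1 h cell attachment, overnight exposure to compound and label | detection = fluorescence at 485 nm excitation, 525 nm emission | read-out basis = inhibition from reduced deposited-fibronectin fluorescence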
SIRT5 block = SIRT5 desuccinylase inhibitors, primary screen, biochemical, fluorescence imaging, single point, set 5; inhibition, % at 15 µM; NAD-dependent protein deacylase sirtuin-5, mitochondrial (Homo sapiens), Q9NXA8; Purified SirT5, succinyl-peptide AMC, trypsin-coupled fluorescence; 1.1% of 330,000 active; in the data active means inhibition above about 15%; inconclusive means no clear call, values can overlap the other calls
E-sel inducer = E-selectin induction in HUVECs, primary screen, imaging, HUVEC, immunofluorescence imaging, single point | P16581 | normalized: neutral wells 0, TNF-alpha wells 100 | activation, % at 7.58 µM | 0.37% of 260,000 active | AID 686992, 2013;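 active means mean E-selectin-positive cell signal at least 10% of the positive control, reached in at least 60% of replicates, without over 20% cell loss; inconclusive means no rule given, readout overlaps actives, possibly toxicity-flagged; inactive means the rest, including those meeting only one limit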
Target sequence (P16581 whole entry, looked up): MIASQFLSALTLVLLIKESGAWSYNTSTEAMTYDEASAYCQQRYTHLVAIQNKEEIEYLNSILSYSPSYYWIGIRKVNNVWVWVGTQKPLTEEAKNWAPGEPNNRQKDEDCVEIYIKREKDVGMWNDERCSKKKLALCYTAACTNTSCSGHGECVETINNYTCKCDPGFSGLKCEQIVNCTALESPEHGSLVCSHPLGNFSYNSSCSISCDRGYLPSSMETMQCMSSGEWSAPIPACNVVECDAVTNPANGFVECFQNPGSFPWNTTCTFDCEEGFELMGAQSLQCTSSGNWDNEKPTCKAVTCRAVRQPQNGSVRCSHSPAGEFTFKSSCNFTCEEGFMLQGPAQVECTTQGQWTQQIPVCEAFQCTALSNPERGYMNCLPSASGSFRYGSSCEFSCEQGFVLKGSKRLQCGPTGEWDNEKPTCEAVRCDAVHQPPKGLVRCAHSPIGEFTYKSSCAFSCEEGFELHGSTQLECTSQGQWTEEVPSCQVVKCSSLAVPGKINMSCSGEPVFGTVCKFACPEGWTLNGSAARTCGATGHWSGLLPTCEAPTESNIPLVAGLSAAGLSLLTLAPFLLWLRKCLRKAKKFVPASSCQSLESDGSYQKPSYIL
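Material: HUVEC primary endothelial cells; Amount: 3,000 cells per well; Dosing: single concentration; Medium: EGM-2 growth medium on 0.1% gelatin-coated wells; Read-out basis: percent E-selectin-positive cells; Signal: immunofluorescence imaging; Control set: TNF-alpha, DMSO.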
FGF22 binding-2 = binders of human FGF22 protein, dose response, FGF22 synaptogenesis inhibitor project, biophysical, thermal shift, cherry-pick retest; shares compounds with FGF22 binding-1; recombinant FGF22 thermal shift, SYPRO orange fluorescence; thermal shift activity, °C (ΔTm) at 38 µM; 2% of 1,000 active;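 active means fitted rise in melting shift crosses a set limit at or below the top valid dose tested; inconclusive means flat fit at mid-level activity, or a poor quality fit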
SYPRO no-protein = compound-only thermal shift signal without protein, dose response, artefact control for FGF22 binder project, biochemical, cherry-picked samples, RT-PCR instrument; compound-only SYPRO orange thermal shift counter-screen, no protein; AC50, µM (highest dose often 38 µM); shares compounds with FGF22 binding-1; 2% of 1,000 active;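 active means rising signal whose fitted curve reaches the 0.54 level within the top valid dose, showing a melting point, actives reach about 13 µM in these data; inactive means the rest, including activity in the opposite direction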; further: value is where the raw curve crosses a fixed level and not half-maximal
AID977621 = growth inhibition of wild-type GFP E. coli, dose response, H69 mutant RFP, cherry-pick; shares compounds with rRNA inh HTS; E. coli wild-type GFP strain growth, fluorescence, 24 h; activity change, negative = inhibition at 50 µM; 1,900 tested, under 10 active;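 active means Wild-type ribosome reporter drop at least double the humanized mutant ribosome reporter drop, growth loss under a set limit; inconclusive means no clear call, values can overlap the other calls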;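 further: wild-type GFP and H69 mutant RFP strains grown together 50/50 in each well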
AID977628 = E. coli growth inhibition, wild-type GFP versus h24 humanized RFP strain, dose response, h24 mutant RFP vs wild-type GFP, cherry-pick; E. coli WT GFP strain growth, fluorescence, 24 h; shares compounds with rRNA inh HTS; activity change, negative = inhibition at 50 µM; 1,900 tested, under 10 active;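 active means compound lowering the normal-ribosome reporter at least twice as much as the humanized-ribosome reporter, growth loss under a set limit; inconclusive means no clear call, values can overlap the other calls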;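 further: wild-type GFP and h24 humanized RFP strains co-cultured 1 to 1 per well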
The depositor's hits bear a star; i = inactive; ? = inconclusive; . = not tested or not shown; [ ] = remark or other dose. Most compounds without a hit are left out; they make up all but 4% or so of the library.

SMILES	FGF22 binding-1	rRNA inh HTS	C2C12 statin	FN deposit inh	SIRT5 block	E-sel inducer	AID977621	AID977628	others
O=C(NNC(=O)c1cccs1)c1ccccc1	0	15	.	3	3	.	.	.
C[C@H]1CN([C@@H](C)CO)C(=O)Cc2cc(NS(C)(=O)=O)ccc2O[C@@H]1CN(C)S(=O)(=O)c1cn(C)cn1	0	3	-22	.	.	-4	.	.
COc1cccc(C(=O)NCC(=O)OCC(=O)C(C)(C)C)c1	0	13	.	7	-2	0	.	.
C[C@@H]1CN([C@H](C)CO)C(=O)c2cc(NC(=O)Nc3ccc4c(c3)OCO4)ccc2O[C@@H]1CN(C)S(C)(=O)=O	0	3	-118	.	5	.	.	.
COc1ccc(NC(=O)Nc2cccc3c2O[C@@H](CN(C)C)[C@@H](C)CN([C@H](C)CO)C3=O)cc1	0	1	0	.	-1	.	.	.
CCOC(=O)C(C#N)=C1CCN(Cc2ccccc2)CC1	0	4	-1	-2	0	.	.	.
C[C@@H]1CN([C@H](C)CO)C(=O)c2cccc(NC(=O)Nc3ccc4c(c3)OCO4)c2O[C@@H]1CN(C)C(=O)Nc1ccc2c(c1)OCO2	0	-19*	15	.	3	1	-10	?
COCC#Cc1cnc2c(c1)C(=O)N([C@@H](C)CO)C[C@@H](C)[C@H](CN(C)C(=O)Nc1cc(F)ccc1F)O2	0	8	-6	-12	1	1	.	.
CO[C@@H]1CN(C)C(=O)c2cc(NC(=O)C3CCCC3)ccc2OC[C@@H](C)N(S(C)(=O)=O)C[C@@H]1C	0	0	10	0	2	0	.	.
CN1[C@@H]2Cn3c(ccc(-c4cccc(F)c4)c3=O)[C@H]1[C@@H](C(=O)Nc1nccs1)[C@@H]2CO	0	-2	-4	.	1	1	.	.
O=S(=O)(Nc1cccc(-n2cnnn2)c1)c1ccc(Cl)cc1	1.7*	-6	.	-2	-3	0	.	.	FGF22 binding-2=0.18;SYPRO no-protein=i
CC(C)[C@H]1CC=CC[C@H](C)Oc2ccccc2C(=O)N(C)[C@@H](C)C(=O)N1 (mixture of isomers)	.	-1	.	-15	.	.	.	.
COc1cc(C)ccc1OCCCOc1c(Cl)cccc1Cl	0	.	.	-6	-1	-3	.	.
COc1ccc2cc3cc(C(=O)N4CCCCCC4)oc3nc2c1	.	.	-28	.	.	.	.	.
O=C(Nc1nnc(C(F)(F)F)s1)c1ccc(Br)s1	2.0*	-54	-25	-3	3	0	.	.	FGF22 binding-2=-0.072;SYPRO no-protein=i
CCOC(=O)c1nc(S(C)(=O)=O)ncc1Cl	0	-27*	-11	.	1	.	-3	?
CC(=O)Nc1ccc(/C=N/NC(=O)CNS(=O)(=O)c2ccccc2)cc1	0	5	.	-3	0	0	.	.
CCOC(=O)c1sc(N2C(=O)C(O)=C(C(=O)c3ccco3)C2c2ccc([N+](=O)[O-])cc2)nc1C (stereo not given)	1.7*	-18*	5	1	8	1	.	.	FGF22 binding-2=0.2;SYPRO no-protein=i
CCCN(Cc1ccco1)S(=O)(=O)c1ccc(OC)c(OC)c1	0	-20*	23	-3	1	0	-10	-13
CN(C)S(=O)(=O)c1cccc(C(=O)Nc2ccc(C(=O)Nc3cccc(S(N)(=O)=O)c3)cc2)c1	.	-24*	11	-3	.	2	.	-8
CC(C)c1c(C(=O)N/N=C/c2cccs2)nnn1-c1nonc1N	0	-6	1	-11	5	.	.	.
COC(=O)CN1C(=S)N(c2ccc(F)cc2)C(=O)C1CC(=O)Nc1ccc(OC)cc1 (stereo not given)	0	-22*	8	-10	-6	0	.	-13
O=C(COc1ccc(Br)cc1)Nc1ccc(C(=O)Nc2ccccc2C(=O)O)cc1	0	-28*	2	-8	1	.	-2.8	-6.1
Cc1sc(C(=O)Nc2ccc3ccccc3c2)cc1CC(=O)O	0	-31*	1	5	1	.	.	-5.1
C[C@H]1CN([C@@H](C)CO)S(=O)(=O)c2ccc(C#Cc3ccccc3F)cc2O[C@@H]1CN(C)C(=O)Cc1cccnc1	8.3*	-35	25	-5	2	0	.	.	FGF22 binding-2=0.11[42 µM];SYPRO no-protein=i
SMILES	FGF22 binding-1	rRNA inh HTS	C2C12 statin	FN deposit inh	SIRT5 block	E-sel inducer	AID977621	AID977628	others
C[C@H]1CN([C@@H](C)CO)C(=O)c2cc(NS(=O)(=O)c3ccccc3)ccc2O[C@H]1CN(C)CC1CCCCC1	0	4	-6	.	15	0	.	.
COc1ccc(CN2C(=O)CC(Cc3cc(C)cc(C)c3)C2=O)cc1OC (stereo not given)	1	-20*	.	6	0	-2	-7.8	.
CCc1ccc(NC(=O)CCc2c(C)nn(-c3ccc(N4CCCCC4)nn3)c2C)cc1	0	-23*	-9	3	-1	.	4.5	?
COc1cccc(-c2ccc([C@H]3[C@@H](C#N)N(C(=O)Cc4ccncc4)[C@@H]3CO)cc2)c1	0	-8	17	-1	-1	0	.	.
CCOc1ccc(CN(C)C(=O)c2ccc(NS(=O)(=O)c3ccc4[nH]c(=O)[nH]c4c3)cc2)cc1	0	-17*	6	-1	0	2	-25	?
COc1ccc(NC(=O)c2cccnc2SC)cc1S(=O)(=O)N1CCCCC1	0	-25*	.	27	-2	2	?	.
COc1cc(OC)cc(C(=O)N[C@H](C(=O)OCC(=O)Nc2ccc(F)c(F)c2F)C(C)C)c1	0	-20*	-11	-9	5	2	?	.
COc1ccc(CNC(=O)C[C@H]2CC[C@H](NC(=O)Nc3ccc4c(c3)OCO4)[C@@H](CO)O2)cc1	0	-4	4	6	5	0	.	.

Assay outcomes deposited in PubChem by Broad Institute.
